ABHD5-PLIN5 inh: ABHD5-PLIN5 interaction inhibitors, primary screen, cell lysate, split luciferase complementation, luminescence; Perilipin-5 (Homo sapiens) + 1-acylglycerol-3-phosphate O-acyltransferase ABHD5 (Homo …; Split G. princeps luciferase complementation, 4 h; inhibition, % at 4 µM; hit rate 0.78% among 360,000;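 active = inhibition above the mean inhibition across every tested compound plus 3 SD, cut at about 22% in these data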;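 also: 0% = DMSO only wells and the 100% control is not disclosed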
B2AR ag: beta2AR agonists driving receptor internalization, primary screen, cell-based, FAP fluorogen, flow cytometry; response, % (no concentration beside the values); AID 504454, 2011; hit rate 0.43% among 340,000; Am2.2-beta2AR cells; Beta-2 adrenergic receptor (Homo sapiens), P07550;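 active = response above a set limit, near 3 SD of response in nonfluorescent compounds, cut at about 42% in these data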
Target sequence (P07550 whole entry, looked up): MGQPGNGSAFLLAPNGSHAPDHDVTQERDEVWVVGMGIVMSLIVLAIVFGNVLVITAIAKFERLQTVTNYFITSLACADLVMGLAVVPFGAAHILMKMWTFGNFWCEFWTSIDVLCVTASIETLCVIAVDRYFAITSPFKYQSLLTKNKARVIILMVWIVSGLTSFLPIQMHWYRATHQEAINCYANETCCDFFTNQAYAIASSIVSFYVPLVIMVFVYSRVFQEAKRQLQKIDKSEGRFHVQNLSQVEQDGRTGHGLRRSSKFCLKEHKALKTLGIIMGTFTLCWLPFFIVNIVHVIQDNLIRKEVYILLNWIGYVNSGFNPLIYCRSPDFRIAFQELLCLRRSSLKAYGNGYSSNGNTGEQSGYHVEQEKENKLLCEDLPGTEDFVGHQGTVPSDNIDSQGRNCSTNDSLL
UHRF1 MBD2 ctr: UHRF1 methylated DNA binding inhibitors, primary screen, counter-screen for MBD2 inhibitor project, biochemical, TR-FRET, human UHRF1, single concentration; E3 ubiquitin-protein ligase UHRF1 (Homo sapiens), Q96T88; UHRF1 binding to methylated oligo; inhibition, % at 4.4 µM; hit rate 0.75% among 370,000; AID 687016, 2013; in the data active = inhibition above about 21%;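 also: UHRF1 SRA domain binding a hemimethylated CpG hairpin DNA probe; 0% = median of test compound wells and 100% = reference inhibitor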
Arrestin-AP2 inh: inhibitors of beta-arrestin/AP2 binding, primary screen, biochemical, GPCR trafficking, flow cytometry. beta-arrestin 1 C-terminal peptide binding to AP2 beta2-adaptin appendage (human). FITC-arrestin peptide / GST-AP2 beads; AP2 beta2 appendage carries R879A mutation. inhibition, % at 10 µM. hit rate 0.31% among 340,000;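 active = inhibition above a set limit, near 3 SD of compounds lacking own fluorescence, cut at about 54% in these data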;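 also: plate controls were DMSO wells for no effect and 5 µM unlabelled arrestin peptide for full effect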
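Assay system: GST-AP2 R879A bound to glutathione beads, E. coli-expressed; Medium: PBS with 0.05% Tween 20 and 0.1% BSA; Also added: fluorescein-tagged arrestin peptide at 50 nM final; Timing: 12 min plus 1 h, RT; Measured by: flow cytometry, FL1 (488/535 nm); Evaluation: percent drop in bead-associated FITC signal.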
Rin1-Abl PPI inh: inhibitors of Rin1-Abl protein binding, primary screen, biochemical, TR-FRET | Tyrosine-protein kinase ABL1 (Homo sapiens) + Ras and Rab interactor 1 (Homo sapiens), … | inhibition, % at 7.35 µM | hit rate 0.4% among 360,000 | AID 588664, 2011; in the data active = inhibition above about 5%, passing the limit was not always enough
MBD2 DNA inh: inhibitors of MBD2 binding to methylated DNA, primary screen, biochemical, TR-FRET, DNA-binding domain, human | Methyl-CpG-binding domain protein 2 (Homo sapiens), Q9UBB5 | MBD2 binding to methylated oligonucleotide | inhibition, % at 4.4 µM | hit rate 0.31% among 370,000 | AID 686964, 2013; in the data active = inhibition above about 13%
Arr AP2 CP1: inhibitors of arrestin peptide binding to AP2, confirmation, biochemical, cherry pick 1, flow cytometry beads; shares compounds with Arrestin-AP2 inh; GST-AP2 beads, FITC arrestin peptide binding; GST-fused beta2-adaptin appendage, R879A mutant; inhibition, % at 10 µM; hit rate 2% among 1,300;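 active = inhibition above a set limit, roughly 3 SD of non-fluorescent compound noise, cut at about 38% in these data; inactive = inhibition at or below that limit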;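 also: loss of bead fluorescence from 50 nM FITC arrestin peptide bound to appendage; 0% = negative control wells and 100% = excess unlabelled arrestin peptide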
GST-FITC bead: GST-fluorescein capture on glutathione beads, confirmation, artefact control for arrestin-AP2 inhibitor project, biochemical, cherry pick 1, flow cytometry | shares compounds with Arrestin-AP2 inh | GST-fluorescein binding to GSH beads, fluorescence, counter-screen | inhibition, % at 10 µM | hit rate 2% among 1,300;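 active = inhibition above 50%, about 3 SD of the inhibition seen with non-fluorescent compounds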;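 also: fluorescein maleimide labelled GST captured on 4 micron glutathione beads; higher means more loss of bead fluorescence from quenching or blocked binding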
* marks the source's active call; other numbers are inactive results; nt = no result shown. The list is not random: actives were taken first. Their share in the collection is about 2.5%.

SMILES	ABHD5-PLIN5 inh	B2AR ag	UHRF1 MBD2 ctr	Arrestin-AP2 inh	Rin1-Abl PPI inh	MBD2 DNA inh	Arr AP2 CP1	GST-FITC bead
CC(C)C[C@H]1COc2cccc(F)c2S(=O)(=O)N1Cc1cn(Cc2ccc(F)cc2)nn1	nt	nt	-2	nt	nt	-3	nt	nt
O=C(Nc1ccc(Br)cc1F)c1ccncc1	-2	0	1	97*	2	-5	2	0
COc1cc(C2Nc3cccc4cccc(c34)N2)cc(OC)c1O	6	18	4	56*	5	3	17	9
C[C@@H]1[C@H](O)[C@@H](C)/C=C/C=C/C=C/C=C/C=C/C=C/C=C/[C@H](OC2O[C@H](C)[C@@H](O)[C@H](N)[C@@H]2O)C[C@@H]2O[C@](O)(C[C@@H](O)C[C@@H](O)[C@H](O)CC[C@@H](O)C[C@@H](O)CC(=O)O[C@H]1C)C[C@H](O)[C@H]2C(=O)O (some centres undefined)	nt	nt	8	nt	nt	5	nt	nt
O=c1cc(-c2ccc(O)cc2)oc2c([C@@H]3O[C@H](CO)[C@@H](O)[C@H](O)[C@H]3O)c(O)c([C@@H]3O[C@H](CO)[C@@H](O)[C@H](O)[C@H]3O)c(O)c12	1	-5	-4	7	1	-2	nt	nt
O=C(NCCN1CCOCC1)c1ccc2c(c1)N(Cc1ccccc1)C(=O)c1ccccc1S2	-5	5	3	62*	-4	1	2	1
Cc1cc(C(=O)CCl)c(C)n1-c1cccc([N+](=O)[O-])c1	8	6	-1	62*	0	-4	9	1
O=C1/C(=C\c2ccc(-c3ccccc3Cl)o2)SC(=S)N1CC1CCCO1 (centres undefined)	4	-44	5	73*	3	2	42*	27
CCOc1ccc(/C=C/C(=O)NCCc2ccc(OC)c(OC)c2)cc1	8	-8	-5	57*	4	-1	-12	-8
COc1ccc(OC)c(C2C(C(=O)c3ccc(C)o3)=C(O)C(=O)N2c2cc(C)on2)c1 (centres undefined)	-8	7	-1	59*	0	0	-1	-5
CN(Cc1ccc(Cl)cc1)C(=O)CNC(=O)C12CC3CC(CC(C3)C1)C2	-8	-12	0	-2	1	-6	nt	nt
COc1cc(C(=O)OCC(=O)Nc2nnc(-c3ccccc3)o2)cc(OC)c1OC	13	7	-3	55*	2	-5	-6	-8
CCOC(=O)c1c(C(=O)OCC)c(C)n(N2C(=O)CSC2=S)c1C	-10	7	-2	60*	4	0	-12	-1
C=CCNC(=O)/C(C#N)=C/c1c(N2CCCCCC2)nc2ccccn2c1=O	-9	3	-5	10	-6	-8	nt	nt
O=C(NCCc1ccc(C(F)(F)F)cc1)C1CCC(=O)N(CCCc2ccccc2)C1 (centres undefined)	-4	-5	-1	-2	-8	-7	6	4
Cc1ccc(NC(=O)CCS(=O)(=O)c2ccccc2)cc1S(=O)(=O)N1CCCCCC1	3	-2	6	58*	-1	-4	-10	0
O=C(Nc1ccc2c(c1)OCCO2)C(C1CC1)n1c(=O)c(-c2cc3ccccc3[nH]2)nc2ccccc21 (centres undefined)	2	nt	17	nt	nt	1	nt	nt
C=CCN1C(=O)[C@@H](CC(=O)NCc2ccccc2)[C@]2(C(=O)OCC)CCCCC/C=C/12	nt	nt	1	nt	nt	2	nt	nt
Cc1nc2ccc(NC(=S)NC3CCCCC3)cc2nc1C	-4	5	0	55*	-1	-5	1	-7
O=C1CSc2ccc(C(=O)N3CCCC(C(=O)N4CCCN(Cc5ccccc5)CC4)C3)cc2N1 (centres undefined)	nt	nt	-2	nt	nt	-5	nt	nt
COc1cc(Cl)c(C)cc1NC(=O)COC(=O)c1ccc(CN2CCCC2=O)cc1	9	6	4	65*	4	-5	-1	1

Screening data from PubChem BioAssay.
